Tests used:
Assay type in all cases: functional
Aspergillus niger [1] = assay: Antifungal activity against Aspergillus niger MTCC 404 assessed as zone of inhibition at 36 uM incubated for 2 days by cross streak plate method; details: MTCC 404, 48 h, time 2 day, read-out: IZ
Summary of the method: (§1)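 Fungal strain (A. niger MTCC 404 or S. cerevisiae MTCC 1344) was incubated with the compound for 2 days at 37 °C. Growth inhibition was then assessed by the cross streak plate method.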

Saccharomyces cerevisiae [2] = assay: Antifungal activity against Saccharomyces cerevisiae MTCC 1344 assessed as zone of inhibition at 24 uM incubated for 2 days by cross streak plate method; details: MTCC 1344, 48 h, time 2 day, read-out: IZ; summary of the method: as §1
Saccharomyces cerevisiae [3] = assay: Antifungal activity against Saccharomyces cerevisiae MTCC 1344 assessed as zone of inhibition at 36 uM incubated for 2 days by cross streak plate method; details: MTCC 1344, 48 h, time 2 day, read-out: IZ
Summary of the method: (§2)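 S. cerevisiae MTCC 1344 cultures were incubated for 2 days at 37 °C and then tested by the cross streak plate method.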

Aspergillus niger [4] = assay: Antifungal activity against Aspergillus niger MTCC 404 assessed as zone of inhibition at 48 uM incubated for 2 days by cross streak plate method; details: MTCC 404, 48 h, time 2 day, read-out: IZ; summary of the method: as §1
Aspergillus niger [5] = assay: Antifungal activity against Aspergillus niger MTCC 404 assessed as zone of inhibition at 24 uM incubated for 2 days by cross streak plate method; details: MTCC 404, 48 h, time 2 day, read-out: IZ; summary of the method: as §1
Saccharomyces cerevisiae [6] = assay: Antifungal activity against Saccharomyces cerevisiae MTCC 1344 assessed as zone of inhibition at 48 uM incubated for 2 days by cross streak plate method; details: MTCC 1344, 48 h, time 2 day, read-out: IZ; summary of the method: as §2

Question: Which zone of inhibition at 36 µM (Aspergillus niger [1]) does the source give for `Clc1ccc(COC(Cn2ccnc2)c2ccc(Cl)cc2Cl)c(Cl)c1` (stereo unspecified) [MICONAZOLE] here?
Answer: Its zone of inhibition at 36 µM is 10 mm.

Question: And the zone of inhibition at 24 µM (Saccharomyces cerevisiae [2])?
Answer: The zone of inhibition at 24 µM was 8 mm.

Question: And the zone of inhibition at 36 µM (Saccharomyces cerevisiae [3])?
Answer: The zone of inhibition at 36 µM was 9 mm.

Question: And the zone of inhibition at 48 µM (Aspergillus niger [4])?
Answer: The zone of inhibition at 48 µM was 12 mm.

Question: What about the zone of inhibition at 24 µM (Aspergillus niger [5]) of the same molecule?
Answer: The zone of inhibition at 24 µM was 8 mm.

Question: And the zone of inhibition at 48 µM (Saccharomyces cerevisiae [6])?
Answer: Its zone of inhibition at 48 µM is 12 mm.
